Source: BindingDB's records for doi:10.1021/jm0310986 (Serono Pharmaceutical Research Institute, 2005)

Target: Mitogen-activated protein kinase 10 (Rattus norvegicus, UniProt P49187)
Test: Inhibition of rat c-Jun N-terminal kinase 3
Outline: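 GST-JNK3 was preactivated overnight at room temperature with GST-JNKK2 and ATP-γ-S, then dialysed. The enzyme (0.5 µg) was incubated with biotinylated GST-c-Jun (1 µg) and 2 µM ³³P-γ-ATP in 50 mM Tris-HCl pH 8.0, 10 mM MgCl₂, 1 mM DTT and 100 µM NaVO₄ for 120 min at room temperature. Reaction stopped with EDTA; phosphorylation detected by streptavidin SPA beads and scintillation counting. Values from triplicates.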

Sequence of Mitogen-activated protein kinase 10 (P49187 whole entry): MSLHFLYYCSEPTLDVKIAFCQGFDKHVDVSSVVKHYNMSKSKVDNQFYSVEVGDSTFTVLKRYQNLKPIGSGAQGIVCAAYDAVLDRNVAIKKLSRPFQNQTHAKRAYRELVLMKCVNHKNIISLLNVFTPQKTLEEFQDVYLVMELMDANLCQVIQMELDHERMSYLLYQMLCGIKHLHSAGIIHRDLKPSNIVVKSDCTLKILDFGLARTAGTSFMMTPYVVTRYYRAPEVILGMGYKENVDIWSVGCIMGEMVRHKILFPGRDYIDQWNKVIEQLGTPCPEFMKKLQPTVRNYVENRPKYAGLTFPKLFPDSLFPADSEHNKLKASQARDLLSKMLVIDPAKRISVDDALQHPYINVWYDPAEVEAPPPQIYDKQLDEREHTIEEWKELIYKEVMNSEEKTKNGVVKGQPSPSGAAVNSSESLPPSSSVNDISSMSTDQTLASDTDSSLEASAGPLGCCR

Row | IC50 [µM] | Compound
1 | > 5 | N#CC(c1ccnc(NCCc2cccc(Cl)c2)n1)c1nc2ccccc2s1 (stereo not drawn) [[3H-Benzothiazol-(2Z)-ylidene]-{2-[2-(3-chloro-phenyl)-ethylamino]-pyrimidin-4-yl}-acetonitrile]
2 | > 5 | N#CC(c1ccnc(NCCc2ccccc2)n1)c1nc2ccccc2s1 (stereo not drawn) [[3H-Benzothiazol-(2Z)-ylidene]-(2-phenethylamino-pyrimidin-4-yl)-acetonitrile]
3 | > 5 | Cc1ccc(CCNc2nccc(C(C#N)c3nc4ccccc4s3)n2)cc1 (stereo not drawn) [[3H-Benzothiazol-(2Z)-ylidene]-[2-(2-p-tolyl-ethylamino)-pyrimidin-4-yl]-acetonitrile]
4 | 0.08 | N#CC(c1ccnc(NCCc2ccc(N)cc2)n1)c1nc2ccccc2s1 (stereo not drawn) [{2-[2-(4-Amino-phenyl)-ethylamino]-pyrimidin-4-yl}-[3H-benzothiazol-(2Z)-ylidene]-acetonitrile]
5 | > 5 | N#CC(c1ccnc(NCCc2ccc(Br)cc2)n1)c1nc2ccccc2s1 (stereo not drawn) [[3H-Benzothiazol-(2Z)-ylidene]-{2-[2-(4-bromo-phenyl)-ethylamino]-pyrimidin-4-yl}-acetonitrile]
6 | > 5 | N#CC(c1ccnc(NCCc2ccc(F)cc2)n1)c1nc2ccccc2s1 (stereo not drawn) [[3H-Benzothiazol-(2Z)-ylidene]-{2-[2-(4-fluoro-phenyl)-ethylamino]-pyrimidin-4-yl}-acetonitrile]
7 | 0.25 | N#CC(c1ccnc(NCCc2ccccn2)n1)c1nc2ccccc2s1 (stereo not drawn) [[3H-Benzothiazol-(2Z)-ylidene]-[2-(2-pyridin-2-yl-ethylamino)-pyrimidin-4-yl]-acetonitrile]

The next lines start with the molecule.

Row | Compound | IC50 [µM]
8 | CCCN(CCC)c1nccc(C(C#N)c2nc3ccccc3s2)n1 (stereo not drawn) [[3H-Benzothiazol-(2Z)-ylidene]-(2-dipropylamino-pyrimidin-4-yl)-acetonitrile] | > 5
9 | N#CC(c1cccc(Cl)n1)c1nc2ccccc2s1 (stereo not drawn) [(2Z)-1,3-benzothiazol-2(3H)-ylidene(6-chloropyridin-2-yl)acetonitrile] | > 5
10 | N#CC(c1ccnc(Cl)n1)c1nc2ccccc2s1 (stereo not drawn) [(2Z)-1,3-benzothiazol-2(3H)-ylidene(2-chloropyrimidin-4-yl)acetonitrile] | 0.25
11 | N#CC(c1ccnc(NCCc2c[nH]cn2)n1)c1nc2ccccc2s1 (stereo not drawn) | 0.08
12 | N#CC(c1nc2ccccc2[nH]1)c1nc(Cl)ncc1Br (stereo not drawn) [(5-Bromo-2-chloro-pyrimidin-4-yl)-(1,3-dihydro-benzoimidazol-2-ylidene)-acetonitrile] | > 5
13 | N#CC(c1ccnc(NCc2nnn[nH]2)n1)c1nc2ccccc2s1 (stereo not drawn) [[3H-Benzothiazol-(2Z)-ylidene]-{2-[(1H-tetrazol-5-ylmethyl)-amino]-pyrimidin-4-yl}-acetonitrile] | > 5
14 | N#CC(c1ccncn1)c1nc2ccccc2s1 (stereo not drawn) [(2Z)-1,3-benzothiazol-2(3H)-ylidene(pyrimidin-4-yl)acetonitrile] | > 5
15 | N#CC(c1ccnc(NCCc2ccc(Cl)c(Cl)c2)n1)c1nc2ccccc2s1 (stereo not drawn) [[3H-Benzothiazol-(2Z)-ylidene]-{2-[2-(3,4-dichloro-phenyl)-ethylamino]-pyrimidin-4-yl}-acetonitrile] | > 5
16 | Cc1cc(C(C#N)c2nc3ccccc3s2)nc(Cl)n1 (stereo not drawn) [(2Z)-1,3-benzothiazol-2(3H)-ylidene(2-chloro-6-methylpyrimidin-4-yl)acetonitrile] | > 5
17 | CCCNc1nccc(C(C#N)c2nc3ccccc3s2)n1 (stereo not drawn) [[3H-Benzothiazol-(2Z)-ylidene]-(2-propylamino-pyrimidin-4-yl)-acetonitrile] | > 5
18 | CCOC(=O)C(c1ccnc(Cl)n1)c1nc2ccccc2s1 (stereo not drawn) [[3H-Benzothiazol-(2Z)-ylidene]-(2-chloro-pyrimidin-4-yl)-acetic acid ethyl ester] | > 5
